Results on six molecules are retold here after PMC4369925 (Current molecular medicine, 2014).

What is called IC50 is the point on the concentration scale where inhibition reaches its midpoint. High values mean weaker potency, low ones greater potency.

Residues, ends and D or L forms follow the SMILES beside them.

Experiment [1] has as its target T1, rPRCP1 (Homo sapiens, UniProt P42785).
T1 sequence (P42785 46-496): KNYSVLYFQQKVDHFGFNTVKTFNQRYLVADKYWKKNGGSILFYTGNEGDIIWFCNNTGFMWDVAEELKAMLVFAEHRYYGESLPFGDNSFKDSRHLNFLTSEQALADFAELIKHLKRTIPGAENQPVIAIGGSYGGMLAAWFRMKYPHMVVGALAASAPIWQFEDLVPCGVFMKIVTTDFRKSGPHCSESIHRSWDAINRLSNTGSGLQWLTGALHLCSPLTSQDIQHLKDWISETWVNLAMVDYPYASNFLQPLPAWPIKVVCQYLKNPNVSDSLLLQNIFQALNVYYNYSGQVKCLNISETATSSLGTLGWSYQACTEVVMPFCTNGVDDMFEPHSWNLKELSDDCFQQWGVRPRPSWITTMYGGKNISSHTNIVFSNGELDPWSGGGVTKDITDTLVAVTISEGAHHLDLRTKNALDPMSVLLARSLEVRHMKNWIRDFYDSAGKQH
Kind of experiment: Peptide inhibition of rPRCP1 hydrolysis of APpNA. It is filed as biochemical. In a few lines:
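Recombinant PRCP1 hydrolysis of APpNA was measured at 37°C with sub-saturating substrate relative to Km. The initial hydrolysis rate was read at 405 nm in triplicate. Percent inhibition = [1 − (sample − blank)/(total − blank)] × 100, and IC50 and inhibition type were derived from it.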

In the next experiment the test system is plasma kallikrein. Kind of experiment: Autoactivation of human plasma PK with rPKs, fluid-phase assay. Type of experiment: biochemical. The note with it: 1 h. In a few lines: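 Recombinant PK was expressed in stably transfected HEK cells in serum-free conditioned medium, purified by S-Sepharose cation exchange (pH 5.2, NaCl gradient) and dialysed into TBS pH 7.4. Plasma PK and rPKs, 25 nM each, were incubated in triplicate for 1 h at 37°C. […], kallikrein was assayed with or without a kallikrein inhibitor using 0.5 mM S2302 for 1 h at 37°C, read at 405 nm.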

Experiment [2] has as its target T1, rPRCP1. Kind of experiment: Hydrolysis of X-Pro-pNA chromogenic substrates by rPRCP1. Type of experiment: biochemical. The conditions noted are these: for ratio of Km to the Km of GPpNA: rPRCP1, X-Pro-pNA, 37°C 1 h, 405 nm, ratio <1 more selective than GPpNA. In a few lines: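 Recombinant PRCP1 was expressed in Schneider 2 cells. Increasing concentrations of X-Pro-pNA substrates were incubated with it in HEPES-carbonated buffer (pH 7.1, 2 mM CaCl2, 1 mM MgCl2, 0.1% gelatin) at 37°C for 1 h in the dark; two substrates needed 24 h. pNA release was read at 405 nm. Runs were in duplicate, at least 3 times, and data were fit to Michaelis–Menten.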

In another experiment the test system is rPRCP activation of PK. Kind of experiment: rPRCP activation of PK bound to HK on microtiter plate. It is filed as biochemical, human. The conditions noted are these: rPRCP 3 μg, HK-coated plate, 1 h. In a few lines: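 Plasma PK, wild-type rPK or mutant rPKs (25 nM) were added to HK-coated microtiter wells with or without recombinant PRCP in HEPES-carbonate buffer pH 7.1 for 1 h at 37°C. Some wells also received a peptide blocking PK–HK binding (0.1 mM). S2302 (0.5 mM) was then added for 1 h at 37°C and read at 405 nm; three experiments.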

For experiment [3], the system named is PRCP1-dependent PK activation on HPAEC. Kind of experiment: PRCP1-dependent PK activation. The conditions noted are these: 25 nM rPK + 25 nM HK on HPAEC. Type of experiment: cell-based, human.

`CSCC[C@H](NC(=O)[C@H](CCC(N)=O)NC(=O)[C@H](C)NC(=O)[C@H](CCCCN)NC(=O)CNC(=O)[C@@H](N)CC(=O)O)C(=O)N[C@@H](CCC(N)=O)C(=O)N[C@@H](CO)C(=O)N1CCC[C@H]1C(=O)N[C@@H](C)C(=O)O` [DGK10] (H-DGKAQMQSPA-OH): the IC50 on rPRCP1 [1] is 600 µM. With `Cc1cc(Oc2nc(Oc3cccc(C(=N)N)c3)c(F)c(NC(C)CCc3ccccc3)c2F)c(C(=O)O)cc1N(C)C` (centres unmarked) [PF048, reference compound], the “block of autoactivation of PK (in words)” value in the experiment with plasma kallikrein (100 nM inhibitor, plasma PK 25 nM + rPK mutants 25 nM) is recorded as “block”. In the case of “Ala-Pro-paranitroanilide [APpNA, reference compound]”, the “ratio of Km to the Km of GPpNA” value on rPRCP1 [2] turned out to be 0.4. As to Ser-Pro-paranitroanilide [SPpNA], on rPRCP1 [2] (rPRCP1, Michaelis-Menten fit), the “product turnover (kcat) compared with APpNA and GPpNA” value was “not significantly different”. Further, the “ratio of Km to the Km of GPpNA” value at rPRCP1 [2] is on record as 0.23. Moreover, the “catalytic efficiency (kcat/Km), times higher than GPpNA” value at rPRCP1 [2] (rPRCP hydrolysis) was 6-7 times. The “catalytic efficiency (kcat/Km), fold higher than APpNA” value on rPRCP1 [2] (rPRCP hydrolysis, printed as 'at least') is 2-3 fold.

Regarding “rPK^P637A: recombinant PK, C-terminal Pro-Ala replaced by Ala-Ala”, the “autoactivation of plasma PK (in words)” value with plasma kallikrein (plasma PK 25 nM + rPK 25 nM, S2302) was “lower threshold for autoactivation”. Besides, the “activability by rPRCP (in words)” value in the experiment with rPRCP activation of PK (25 nM rPK) was “significantly more activable by rPRCP than wild type rPK”. For “wild type rPK: recombinant wild type human prekallikrein”, the “degree of activation by rPRCP relative to wild type plasma PK” value in the experiment on rPRCP activation of PK (25 nM PK) is “about 66%”. In addition, the “activation to plasma kallikrein on HPAEC (in words)” value in experiment [3] is recorded as “less than half”.
